The values that follow come from the array DNA melting data of Ke et al. (doi:10.1101/2024.01.08.574731).

Data set [1] in a line: folding enthalpy; higher = less favourable; fluorescence melt of hairpins on a sequencing array, two-state fit. The conditions noted are these: sodium 0.088 M. In a few lines: (§1)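 Melting temperature and folding enthalpy were obtained by bootstrapped two-state fitting. Fits used Cy3 fluorescence of library hairpins with annealed Cy3 and quencher oligos on a sequenced MiSeq flow cell, imaged in 50 mM Na-HEPES pH 8.0, 25 mM NaCl in 2.5 °C steps up to 60 °C and normalised to pre-quench Cy3 and control constructs. Four replicates were combined by inverse-variance weighting, and fitted temperatures were raised by 9.35 °C to match UV melts.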

Data set [2] is described as follows: melting temperature; fluorescence melt of hairpins on a sequencing array, two-state fit, raised by 9.35 °C to match UV melts. Particulars: sodium 0.088 M. In a few lines: as §1

For the sequence GTGGCTGGAAACAACCAC ((((.((....)).)))), the folding enthalpy in data set [1] was -34.4 kcal/mol. The Tm in data set [2] is 45.8 °C.

Turning to GTGGGACGAAAGTCTCAC (((.(((....))).))), the folding enthalpy in data set [1] was -36 kcal/mol. In addition, the Tm in data set [2] was 60 °C.

For GTGGGAGAAATCCCAC ((((((....)))))), the folding enthalpy in data set [1] is -28.3 kcal/mol. For the same sequence, in data set [2], the Tm is 58.8 °C.

As for GTGGGAGCGAAAGCTCAC (((..(((....)))))), the folding enthalpy in data set [1] is -19.2 kcal/mol. Further, the Tm in data set [2] came to 62.9 °C.

Turning to GTGGGAGGAAACCCCCAC (((((.(....).))))), the folding enthalpy in data set [1] is -38.8 kcal/mol. For the same sequence, the Tm in data set [2] stood at 50.3 °C.

In the case of GTGGGAGGAAACTCCCGC (.(((((....))))).), the folding enthalpy in data set [1] is -33.4 kcal/mol. Further, the Tm in data set [2] was determined as 56.7 °C.

Regarding GTGGGATCGAAAGATCAC (((..(((....)))))), the folding enthalpy in data set [1] is -44.4 kcal/mol. In addition, the Tm in data set [2] came to 54.4 °C.

In the case of GTGGGCACGAAAGTGCAC (((..(((....)))))), the folding enthalpy in data set [1] is -14.6 kcal/mol. The Tm in data set [2] amounted to 65.4 °C.

On to GTGGGCCGAAAGGCTCAC (((.(((....))).))), for which the folding enthalpy in data set [1] was -29.6 kcal/mol. Also, the Tm in data set [2] came out at 69.2 °C.

As for GTGGGCGAAAGCCACAC ((((((....))).))), the folding enthalpy in data set [1] was -14.4 kcal/mol. The Tm in data set [2] was 59.9 °C.

Consider GTGGGCGAAAGCCATCAC ((((((....)))..))), for which, in data set [1], the folding enthalpy was -11.4 kcal/mol. Moreover, the Tm in data set [2] was 39.7 °C.

In the case of GTGGGCGAAAGCCGGCAC ((((((....)))..))), the folding enthalpy in data set [1] is -12.1 kcal/mol. The Tm in data set [2] was 45.8 °C.

Turning to GTGGGCTCGAAAGAGCAC (((..(((....)))))), in data set [1], the folding enthalpy was -26 kcal/mol. In addition, the Tm in data set [2] was determined as 65.5 °C.

In the case of GTGGGGCCGAAAGGCCAC (((..(((....)))))), the folding enthalpy in data set [1] is -16.2 kcal/mol. The Tm in data set [2] was 64.9 °C.

Consider GTGGGGGGAAACCCCCGC (.(((((....))))).), for which, in data set [1], the folding enthalpy was -19.4 kcal/mol. The Tm in data set [2] is 60 °C.

Consider GTGGGGGGAAACCCTCGC (.(.(((....))).).), for which the folding enthalpy in data set [1] was -17.2 kcal/mol. The Tm in data set [2] is 40.8 °C.

Regarding GTGGGGGGAAACCTCCAC ((((.((....)).)))), in data set [1], the folding enthalpy was -44.1 kcal/mol. Also, in data set [2], the Tm came to 54.5 °C.

With GTGGGTCCGAAAGGACAC (((..(((....)))))), the folding enthalpy in data set [1] is -19 kcal/mol. Further, the Tm in data set [2] stood at 63 °C.

With GTGGGTCGAAAGACCAC (((.(((....)))))), the folding enthalpy in data set [1] was -14.3 kcal/mol. Further, the Tm in data set [2] was 57 °C.

With GTGGGTGGAAACACCCGC (.(((((....))))).), in data set [1], the folding enthalpy was -22.7 kcal/mol. In addition, in data set [2], the Tm was found to be 63.3 °C.

In the case of GTGGGTGGAAACACTCAC (((.(((....))).))), the folding enthalpy in data set [1] was -37.2 kcal/mol. In data set [2], the Tm was 52.1 °C.

Turning to GTGGGTGGAAACGCCTAC ((.((.(....).)).)), the folding enthalpy in data set [1] was -25.3 kcal/mol. Besides, in data set [2], the Tm stood at 41.9 °C.

Take GTGGGTGGAAACGTCCAC ((((..(....)..)))): in data set [1], the folding enthalpy is -18.8 kcal/mol. Also, in data set [2], the Tm turned out to be 46 °C.

For the sequence GTGGTACGAAAGTAACAC (((.(((....))).))), the folding enthalpy in data set [1] is -40.3 kcal/mol. In addition, the Tm in data set [2] amounted to 58.2 °C.

Take GTGGTACGAAAGTATCAC (((.(((....))).))): in data set [1], the folding enthalpy was -47.3 kcal/mol. Moreover, the Tm in data set [2] came to 54.2 °C.

Take GTGGTAGGAAACTACTGC (..((((....))))..): in data set [1], the folding enthalpy is -18.2 kcal/mol. Besides, the Tm in data set [2] was 36.1 °C.

For GTGGTAGGAAACTGCTAC ((.(.((....)).).)), in data set [1], the folding enthalpy is -17.7 kcal/mol. Besides, the Tm in data set [2] turned out to be 32.1 °C.

Consider GTGGTCACGAAAGTGCAC (((..(((....)))))), for which, in data set [1], the folding enthalpy is -16.1 kcal/mol. Further, the Tm in data set [2] came out at 39.9 °C.

GTGGTCCGAAAGGAACAC (((.(((....))).))): the folding enthalpy in data set [1] is -33.6 kcal/mol. Moreover, the Tm in data set [2] stood at 65.4 °C.

Regarding GTGGTCGAAAGACAACAC ((((((....)))..))), the folding enthalpy in data set [1] was -18.7 kcal/mol. The Tm in data set [2] turned out to be 46.8 °C.

For the sequence GTGGTCGAAAGACGCCAC ((((((....)))..))), the folding enthalpy in data set [1] was -15.9 kcal/mol. The Tm in data set [2] is 39.6 °C.

As to GTGGTCGAAAGACTACAC ((((((....)))..))), the folding enthalpy in data set [1] is -15.7 kcal/mol. In data set [2], the Tm amounted to 48.2 °C.

For the sequence GTGGTCGAAAGACTTCAC ((((((....)))..))), the folding enthalpy in data set [1] was -15.2 kcal/mol. In addition, the Tm in data set [2] was 31.9 °C.

Regarding GTGGTCGGAAACGACCGC (.(((((....))))).), the folding enthalpy in data set [1] was -17.8 kcal/mol. In data set [2], the Tm stood at 63 °C.

GTGGTCGGAAACGGCTAC ((.(.((....)).).)): in data set [1], the folding enthalpy is -25.8 kcal/mol. For the same sequence, the Tm in data set [2] turned out to be 44.5 °C.

Turning to GTGGTGGGAAACCGTCAC (((..((....))..))), in data set [1], the folding enthalpy is -19.8 kcal/mol. Also, the Tm in data set [2] amounted to 38.4 °C.

Consider GTGGTGGGAAACTACCGC (.(((.(....).))).), for which the folding enthalpy in data set [1] was -28.4 kcal/mol. The Tm in data set [2] was 42.7 °C.
